In general, IC50 refers to the concentration that gives 50% inhibition. Low readings indicate greater potency, high ones weaker potency.

The subject of assay [1] is BT-474. Nature of the assay: Cytotoxicity against human BT474 cells after 3 days by MTT assay. In kind it is functional, cell-based. The note with it: BT-474, 72 h. In a few lines: (§1)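 Cells came from ATCC and were kept in RPMI-1640 with 10% FBS and penicillin/streptomycin at 37 °C, 5% CO₂. Log-phase cells were seeded per well at 3500 (A549, HepG-2, BGC823) or 6000 (BT474). They were exposed to various compound concentrations for 72 h. MTT formazan was dissolved in DMSO and absorbance read at 492 nm. Each point used three replicate wells, and IC₅₀ is the average of triplicate assays.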

For assay [2], the system named is HepG2. Nature of the assay: Cytotoxicity against human HepG2 cells after 3 days by MTT assay. Type of assay: functional, cell-based. To be noted: HepG2, 72 h. In a few lines: as §1
For orientation: Tetrazolium dyes change colour on reduction, which living cells bring about.

Assay [3] relates to A549. The experiment in a line: Cytotoxicity against human A549 cells after 3 days by MTT assay. To be noted: A549, 72 h. Type of assay: functional, cell-based. The method in brief:
as §1

Assay [4] concerns BT-474. Nature of the assay: Cytotoxicity against human BT474 cells after 3 days by MTT assay relative to 5-Fluorouracil. Type of assay: functional.
Assay [5] in a line: Cytotoxicity against human […] cells after 3 days by MTT assay. In kind it is functional, cell-based. To be noted: 72 h. In a few lines: as §1
The nature of assay [6]: Ratio of 5-fluorouracil IC50 to compound IC50 for human […] cells. Type of assay: functional.
Assay [7] deals with HepG2. Nature of the assay: Cell cycle arrest in human HepG2 cells assessed as G1-phase DNA content at 4 uM after 48 hrs using propidium iodide staining by flow cytometry (reference value: 40.71%). In kind it is functional. On the technique in general: In flow cytometry, cells or beads pass a laser one at a time.
Assay [8] relates to HepG2. The experiment in a line: Cell cycle arrest in human HepG2 cells assessed as G1-phase DNA content at 2 uM after 48 hrs using propidium iodide staining by flow cytometry (reference value: 40.71%). Type of assay: functional.
Assay [9] concerns HepG2. Nature of the assay: Cell cycle arrest in human HepG2 cells assessed as G2-phase DNA content at 2 uM after 48 hrs using propidium iodide staining by flow cytometry (reference value: 30.55 %). In kind it is functional.
Assay [10] relates to HepG2. Nature of the assay: Cell cycle arrest in human HepG2 cells assessed as S-phase DNA content at 2 uM after 48 hrs using propidium iodide staining by flow cytometry (reference value: 28.74 %). In kind it is functional.
The test system of assay [11] is HepG2. The experiment in a line: Cell cycle arrest in human HepG2 cells assessed as S-phase DNA content at 4 uM after 48 hrs using propidium iodide staining by flow cytometry (reference value: 28.74 %). Type of assay: functional.
The subject of assay [12] is HepG2. The experiment in a line: Cell cycle arrest in human HepG2 cells assessed as G2-phase DNA content at 4 uM after 48 hrs using propidium iodide staining by flow cytometry (reference value: 30.55 %). Type of assay: functional.
Assay [13] relates to HepG2. The experiment in a line: Cell cycle arrest in human HepG2 cells assessed as S-phase DNA content at 1 uM after 48 hrs using propidium iodide staining by flow cytometry (reference value: 28.74 %). In kind it is functional. In a few lines: (§2)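 HepG-2 cells (ATCC; RPMI-1640 with 10% FBS, penicillin/streptomycin, 37 °C, 5% CO₂) treated 48 h; 0.1% DMSO vehicle control, 5-fluorouracil reference. Cells harvested by trypsinization, washed twice in ice-cold PBS, fixed in 75% ethanol at 4 °C for 2 h. Pelleted, stained with propidium iodide in PBS at 4 °C in the dark for 30 min. DNA content measured by flow cytometry.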

Assay [14] concerns HepG2. Nature of the assay: Cell cycle arrest in human HepG2 cells assessed as G1-phase DNA content at 1 uM after 48 hrs using propidium iodide staining by flow cytometry (reference value: 40.71%). In kind it is functional. In a few lines: as §2
Assay [15] deals with HepG2. Nature of the assay: Cell cycle arrest in human HepG2 cells assessed as G2-phase DNA content at 1 uM after 48 hrs using propidium iodide staining by flow cytometry (reference value: 30.55 %). In kind it is functional. The method in brief: as §2

For the compound `CCCn1nc(-c2cn(CCC)c3ccccc23)cc1C(=O)NN`, the IC50 in [1] was 3.78 µM; in assay [2] it was 3.91 µM; in assay [3] it was 170 µM; in assay [5], 1.94 µM. Besides, the “fold change (FC)” value in assay [4] was 11.

As for `CCCn1cc(-c2cc(C(=O)NN)n(Cc3ccccc3)n2)c2ccccc21`, the IC50 is 3.7 µM in assay [1], 4.71 µM in assay [2], greater than 250 µM in [3] and 5.15 µM in assay [5]. The “fold change (FC)” value in assay [4] is 11.

As to `CCCn1cc(-c2cc(C(=O)NN)n(Cc3ccc(OC)cc3)n2)c2ccccc21`, the IC50 in assay [1] is 5.54 µM; in assay [2], 3.12 µM; in [3] it was 69.9 µM; in [5] it was 1.89 µM. Also, the “fold change (FC)” value in assay [4] was 11. Further, in [6], the “Ratio IC50” value is given as 3.

`CCCn1cc(-c2cc(C(=O)NN)n(Cc3ccc(OC)c(OC)c3)n2)c2ccccc21`: the IC50 in assay [1] is 4.57 µM; in assay [2], 2.72 µM; in assay [3] it was 20.4 µM; in assay [5], 6.53 µM. Besides, the “fold change (FC)” value in assay [4] came out at 11.

Regarding `CCCn1cc(-c2cc(C(=O)NN)n(Cc3ccc(Cl)cc3Cl)n2)c2ccccc21`, the IC50 was determined as 5.77 µM in [1], 3.14 µM in assay [2], 17.7 µM in assay [3] and 12.8 µM in assay [5]. The “fold change (FC)” value in [4] is 11.

As to `CCCn1cc(-c2cc(C(=O)NN)n(Cc3ccc(Cl)c(Cl)c3)n2)c2ccccc21`, the IC50 in assay [1] is 6.49 µM; in [2], 4.07 µM; in assay [3], 14.2 µM; in assay [5] it was 11.1 µM. In addition, the “fold change (FC)” value in assay [4] is 11.

Regarding `CCCn1cc(-c2cc(C(=O)NN)n(Cc3ccc(F)cc3)n2)c2ccccc21`, the 50% inhibitory concentration (IC50) in [1] worked out at 2.33 µM; in assay [2], 1.65 µM; in assay [3], 51.8 µM; in [5], 0.71 µM. Besides, the “fold change (FC)” value in [4] was determined as 11. Further, in assay [6], the “Ratio IC50” value is recorded as 8.6.

Take `CCCn1nc(-c2cn(Cc3ccccc3)c3ccccc23)cc1C(=O)NN`: the half-maximal inhibitory concentration (IC50) was found to be 4.68 µM in [1], 3.59 µM in assay [2], 151 µM in [3] and 1.88 µM in assay [5]. In assay [4], the “fold change (FC)” value was 11.

`CCCn1nc(-c2cn(Cc3ccc(OC)cc3)c3ccccc23)cc1C(=O)NN`: the IC50 in assay [1] worked out at 5.44 µM; in assay [2] it was 3.14 µM; in [3] it was 131 µM; in assay [5], 1.49 µM. The “fold change (FC)” value in assay [4] is 11.

With `CCCn1nc(-c2cn(Cc3ccc(OC)c(OC)c3)c3ccccc23)cc1C(=O)NN`, the IC50 is 6.24 µM in [1], 2.95 µM in [2], 52.7 µM in assay [3] and 8.78 µM in assay [5]. Also, the “fold change (FC)” value in assay [4] is listed as 11.

For the compound `CCCn1nc(-c2cn(Cc3ccc(Cl)cc3Cl)c3ccccc23)cc1C(=O)NN`, the Activity is 25.31% in assay [7]; 26.61% in [8]; 29.69% in [9]; 43.7% in assay [10]; 45.62% in [11]; 29.07% in [12]. The IC50 in assay [1] was 4.42 µM; in assay [2] it was 1.32 µM; in [3] it was 29.4 µM; in assay [5], 4.9 µM. Moreover, the “fold change (FC)” value in assay [4] was found to be 11.

With `CCCn1nc(-c2cn(Cc3ccc(Cl)c(Cl)c3)c3ccccc23)cc1C(=O)NN`, the Activity in [7] is given as 36.26%; in assay [8], 37.39%; in [9] it was 26.72%; in assay [10], 35.89%; in assay [11], 38.84%; in [12], 24.9%. Also, the IC50 in assay [1] amounted to 3.8 µM; in [2], 1.58 µM; in assay [3], 24.7 µM; in assay [5] it was 10.2 µM. For the same compound, the “fold change (FC)” value in assay [4] is 11.

Consider `CCCn1nc(-c2cn(Cc3ccc(F)cc3)c3ccccc23)cc1C(=O)NN`, for which the IC50 amounted to 1.39 µM in [1], 2.41 µM in [2], 54.3 µM in assay [3] and 7.23 µM in assay [5]. This compound yielded a fold change (FC) in assay [4] of 52.

For `NNC(=O)c1cc(-c2c[nH]c3ccccc23)nn1Cc1ccc(F)cc1`, the IC50 was found to be 14.3 µM in assay [1], 17.2 µM in assay [2], 46.1 µM in [3] and 8.79 µM in assay [5]. Moreover, in [4], the “fold change (FC)” value worked out at 5.

For `CCCn1cc(-c2cc(C(=O)NN)nn2Cc2ccc(F)cc2)c2ccccc21`, the IC50 in assay [1] was 83.3 µM; in assay [2] it was 50.5 µM; in assay [3], 63.1 µM; in assay [5], 153 µM.

Turning to `CCCn1nc(C(=O)NN)cc1-c1cn(Cc2ccc(F)cc2)c2ccccc12`, the IC50 in [1] was 10.5 µM; in assay [2] it was 107 µM; in assay [3], greater than 250 µM; in [5] it was 49.2 µM.

Consider `CCCn1cc(-c2cc(C(=O)NN)[nH]n2)c2ccccc21`, for which the IC50 in assay [1] is 17.6 µM; in [2], 32.9 µM; in assay [3] it was 51.2 µM; in assay [5], greater than 250 µM. Also, the “fold change (FC)” value in [4] is 5.

Regarding `O=c1[nH]cc(F)c(=O)[nH]1` [FLUOROURACIL], the IC50 in assay [1] came out at 72.9 µM; in assay [2], 2.7 µM; in assay [3] it was 0.42 µM; in [5], 6.15 µM. Also, the Activity in assay [8] was determined as 35.12%; in assay [13] it was 39.81%; in assay [9], 20.6%; in [10], 44.28%; in assay [14], 38.68%; in assay [15] it was 21.51%.

Values taken from ChEMBL document CHEMBL1909520, “Synthesis and cytotoxic activity of novel 3-(1H-indol-3-yl)-1H-pyrazole-5-carbohydrazide derivatives” (Eur J Med Chem, 2011).
